# Laboratory results published in ChEMBL document CHEMBL4371030, “Synthesis and antitumor activity of biotinylated camptothecin derivatives as potent cytotoxic agents” (Bioorg Med Chem Lett, 2019).
# Columns and labels:
# Format in all cases: functional, cell-based
# [1] = system: HL-60; experiment: Cytotoxicity against human HL60 cells after 48 hrs by MTT assay; conditions: HL-60, 48 h
# Method in brief: (§1)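 MTT viability read-out on a human tumour panel: HL-60 leukaemia, SMMC-7721 hepatoma, A-549 lung, MCF-7 breast and SW480 colon carcinoma. Camptothecin and cisplatin were run alongside as positive controls. Potency is reported as the half-maximal inhibitory concentration (IC50) in μmol L-1.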
# [2] = system: SW480; experiment: Cytotoxicity against human SW480 cells after 48 hrs by MTT assay; conditions: SW480, 48 h; method in brief: as §1
# [3] = system: MCF7; experiment: Cytotoxicity against human MCF7 cells after 48 hrs by MTT assay; conditions: MCF7, 48 h; method in brief: as §1
# [4] = system: A549; experiment: Cytotoxicity against human A549 cells after 48 hrs by MTT assay; conditions: A549, 48 h; method in brief: as §1
# [5] = system: SMMC-7721; experiment: Cytotoxicity against human SMMC7721 cells after 48 hrs by MTT assay; conditions: SMMC-7721, 48 h; method in brief: as §1
SMILES,IC50 [1],IC50 [2],IC50 [3],IC50 [4],IC50 [5]
CC[C@@]1(OC(=O)CCCCCNC(=O)CCCC[C@@H]2SC[C@@H]3NC(=O)N[C@@H]32)C(=O)OCc2c1cc1n(c2=O)Cc2cc3ccccc3nc2-1,6.57 µM,> 40 µM,21.5 µM,19.9 µM,15.3 µM
CC[C@@]1(OC(=O)CCCC[C@@H]2SC[C@@H]3NC(=O)N[C@@H]32)C(=O)OCc2c1cc1n(c2=O)Cc2cc3ccccc3nc2-1,2.3 µM,12.5 µM,18.2 µM,3.47 µM,7.69 µM
CCc1c2c(nc3ccccc13)-c1cc3c(c(=O)n1C2)COC(=O)[C@@]3(CC)OC(=O)CCCC[C@@H]1SC[C@@H]2NC(=O)N[C@@H]21,1.81 µM,8.73 µM,4.26 µM,1.14 µM,3.28 µM
CC[C@@]1(OCc2cn(CCOCCOCCOCCOCCOCCNC(=O)CCCC[C@@H]3SC[C@@H]4NC(=O)N[C@@H]43)nn2)C(=O)OCc2c1cc1n(c2=O)Cc2cc3ccccc3nc2-1,> 40 µM,> 40 µM,> 40 µM,> 40 µM,> 40 µM
CC[C@@]1(O)C(=O)OCc2c1cc1n(c2=O)Cc2cc3cc(OC(=O)CCCC[C@@H]4SC[C@@H]5NC(=O)N[C@@H]54)ccc3nc2-1,3.19 µM,0.55 µM,2.3 µM,1.23 µM,3.32 µM
CCc1c2c(nc3ccc(OC(=O)CCCC[C@@H]4SC[C@@H]5NC(=O)N[C@@H]54)cc13)-c1cc3c(c(=O)n1C2)COC(=O)[C@]3(O)CC,3.31 µM,0.13 µM,0.8 µM,0.52 µM,1.55 µM
CC[C@@]1(O)C(=O)OCc2c1cc1n(c2=O)Cc2cc3cc(OC(=O)CCCCCNC(=O)CCCC[C@@H]4SC[C@@H]5NC(=O)N[C@@H]54)ccc3nc2-1,1.14 µM,0.45 µM,0.34 µM,0.75 µM,1.85 µM
CCc1c2c(nc3ccccc13)-c1cc3c(c(=O)n1C2)COC(=O)[C@@]3(CC)OC(=O)CCCCCNC(=O)CCCC[C@@H]1SC[C@@H]2NC(=O)N[C@@H]21,0.84 µM,16.2 µM,1.94 µM,3.08 µM,12.2 µM
CCc1c2c(nc3ccc(OC(=O)CCCCCNC(=O)CCCC[C@@H]4SC[C@@H]5NC(=O)N[C@@H]54)cc13)-c1cc3c(c(=O)n1C2)COC(=O)[C@]3(O)CC,0.76 µM,1.48 µM,0.4 µM,0.23 µM,1.14 µM
CC[C@@]1(OCc2cn(CCOCCOCCNC(=O)CCCC[C@@H]3SC[C@@H]4NC(=O)N[C@@H]43)nn2)C(=O)OCc2c1cc1n(c2=O)Cc2cc3ccccc3nc2-1,0.72 µM,6.05 µM,3.47 µM,3.63 µM,4.77 µM
CCc1c2c(nc3ccccc13)-c1cc3c(c(=O)n1C2)COC(=O)[C@@]3(CC)OCc1cn(CCOCCOCCOCCOCCOCCNC(=O)CCCC[C@@H]2SC[C@@H]3NC(=O)N[C@@H]32)nn1,4.77 µM,0.57 µM,9.21 µM,5.18 µM,4.1 µM
CCc1c2c(nc3ccccc13)-c1cc3c(c(=O)n1C2)COC(=O)[C@@]3(CC)OCc1cn(CCOCCOCCNC(=O)CCCC[C@@H]2SC[C@@H]3NC(=O)N[C@@H]32)nn1,> 40 µM,> 40 µM,> 40 µM,> 40 µM,> 40 µM
CC[C@@]1(O)C(=O)OCc2c1cc1n(c2=O)Cc2cc3ccccc3nc2-1 [CAMPTOTHECIN],< 0.064 µM,0.29 µM,,,0.45 µM
